The values below come from ChEMBL document CHEMBL1146852, “Synthesis and pharmacological characterization of novel fluorescent histamine H2-receptor ligands derived from aminopotentidine” (Bioorg Med Chem Lett, 2006).

What all share (format): functional
The target of assay [1] is Histamine H2 receptor (Cavia porcellus, UniProt P47747). As to the kind of experiment: Agonist activity at guinea pig H2R. In outline:
(§1)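 GTPase activity in Sf9 insect cell membranes expressing hH2R-GsαS or gpH2R-GsαS fusion proteins. Curves were fitted by non-linear regression. Means SD of three experiments.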

For assay [2], the target named is T1, Histamine H2 receptor (Homo sapiens, UniProt P25021). As to the kind of experiment: Agonist activity at human H2R. A digest of the protocol:
as §1

Assay [3] can be described thus: Ratio of antagonist activity at human H2R-Gsalpha fusion protein to guinea pig H2R-Gsalpha fusion protein expressed in sf9 cells.
The target in assay [4] is Histamine H2 receptor (Cavia porcellus) (UniProt P47747). As to the kind of experiment: Agonist activity at guinea pig H2R relative to histamine. In outline: as §1
A short description of assay [5]: Antagonist activity at guinea pig H2R-Gsalpha fusion protein expressed in sf9 cells by GTPase assay. The conditions noted are these: Cavia porcellus. A digest of the protocol:
(§2)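 Inhibition of histamine-stimulated high-affinity GTP hydrolysis in Sf9 membranes expressing hH2R-Gsα or gpH2R-Gsα fusion proteins. KB came from non-linear curve fitting. Means SD of three experiments.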

In assay [6] the target is T1, Histamine H2 receptor. As to the kind of experiment: Binding affinity to human H2R expressed in sf9 cells by adenylyl cyclase assay.
Assay [7] in a line: Antagonist activity at human H2R-Gsalpha fusion protein expressed in sf9 cells by GTPase assay. In outline:
as §2

The target of assay [8] is Histamine H1 receptor (Homo sapiens) (UniProt P35367). As to the kind of experiment: Antagonist activity at human recombinant H1R expressed in sf9 cells assessed as inhibition of histamine-stimulated GTP hydrolysis.
For assay [9], the target named is T1, Histamine H2 receptor. As to the kind of experiment: Agonist activity at human H2R relative to histamine. In outline:
as §1

The target of assay [10] is Histamine H2 receptor (Cavia porcellus) (UniProt P47747). As to the kind of experiment: Binding affinity to guinea pig H2R expressed in sf9 cells by adenylyl cyclase assay.

SMILES strings stand for the structures.

What is called EC50 is the midpoint of the concentration-response curve. The low end stands for a more potent agent, the high end for a less potent agent.

Sequence of Histamine H1 receptor (Homo sapiens) (P35367 whole entry): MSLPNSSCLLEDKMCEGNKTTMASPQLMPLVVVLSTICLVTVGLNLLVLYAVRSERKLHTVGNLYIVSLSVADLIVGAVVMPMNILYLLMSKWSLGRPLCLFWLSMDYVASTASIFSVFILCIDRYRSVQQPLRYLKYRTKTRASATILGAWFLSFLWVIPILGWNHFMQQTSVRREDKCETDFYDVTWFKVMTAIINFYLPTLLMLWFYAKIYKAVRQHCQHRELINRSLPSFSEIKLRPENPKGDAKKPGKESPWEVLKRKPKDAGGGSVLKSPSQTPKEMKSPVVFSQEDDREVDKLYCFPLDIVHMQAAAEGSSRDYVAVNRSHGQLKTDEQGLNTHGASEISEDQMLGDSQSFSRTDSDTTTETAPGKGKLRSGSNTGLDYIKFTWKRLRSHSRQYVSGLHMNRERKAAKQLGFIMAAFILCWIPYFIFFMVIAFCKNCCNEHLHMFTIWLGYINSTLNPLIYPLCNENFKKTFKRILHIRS
T1 sequence (P25021 whole entry): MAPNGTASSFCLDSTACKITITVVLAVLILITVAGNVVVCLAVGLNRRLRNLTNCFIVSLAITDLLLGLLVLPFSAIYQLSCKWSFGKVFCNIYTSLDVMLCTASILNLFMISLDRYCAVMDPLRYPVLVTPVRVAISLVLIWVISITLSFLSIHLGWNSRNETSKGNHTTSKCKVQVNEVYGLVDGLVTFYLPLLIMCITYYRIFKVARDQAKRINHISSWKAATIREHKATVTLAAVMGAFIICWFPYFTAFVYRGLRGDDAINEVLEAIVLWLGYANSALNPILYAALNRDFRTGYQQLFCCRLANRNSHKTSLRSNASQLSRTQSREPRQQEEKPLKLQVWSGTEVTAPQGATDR
Sequence of Histamine H2 receptor (Cavia porcellus) (P47747 whole entry, the tested form may be a part): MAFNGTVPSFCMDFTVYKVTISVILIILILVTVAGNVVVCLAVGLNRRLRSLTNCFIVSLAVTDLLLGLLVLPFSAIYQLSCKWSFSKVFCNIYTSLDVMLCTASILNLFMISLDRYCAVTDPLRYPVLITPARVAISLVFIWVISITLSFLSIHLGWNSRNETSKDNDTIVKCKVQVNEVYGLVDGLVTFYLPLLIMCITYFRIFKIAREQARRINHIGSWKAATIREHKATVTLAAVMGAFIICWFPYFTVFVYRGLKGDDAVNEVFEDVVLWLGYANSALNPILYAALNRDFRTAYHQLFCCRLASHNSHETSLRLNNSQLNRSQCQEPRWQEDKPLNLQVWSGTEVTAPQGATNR
Sequence of Histamine H2 receptor (Cavia porcellus, UniProt P47747) (P47747 whole entry, the tested form may be a part): as above

On to `CC1(C)C(=CC=CC=CC2=[N+](CCCCS(=O)(=O)[O-])c3ccccc3C2(C)C)N(CCCCCC(=O)NCCN=C(NC#N)NCCCOc2cccc(CN3CCCCC3)c2)c2ccccc21`, for which the EC50 at Histamine H2 receptor [1] stood at 90 nM; at Histamine H2 receptor [2], 160 nM.
On to `CC1(C)C(/C=C/C=C/C=C2/N(CCCCCC(=O)NCC/N=C(\NC#N)NCCCOc3cccc(CN4CCCCC4)c3)c3ccccc3C2(C)C)=[N+](CCCCS(=O)(=O)[O-])c2ccccc21`, for which, in assay [3], the Ratio amounted to 0.81. Moreover, the Efficacy in assay [4] is 65%; on Histamine H2 receptor [9], 58%. Also, the Kb was 58 nM in assay [5], 47 nM in assay [7] and over 30000 nM in assay [8]. The Activity result (on Histamine H2 receptor [6] (filed as partial agonist); in [10] (filed as partial agonist)) was “Partial agonist” throughout.
`N#CN/C(=N\CCCCCCNC(=O)CCCCCNC(=O)COc1ccc(/C=C/C2=[N+]3C(=Cc4ccc(-c5ccc[nH]5)n4[B-]3(F)F)C=C2)cc1)NCCCOc1cccc(CN2CCCCC2)c1`: the Ratio in [3] was found to be 1.37. Further, the Kb in [5] was 190 nM; in [7], 260 nM; in [8], over 30000 nM.
Regarding `NCCCOc1cccc(CN2CCCCC2)c1`, the Ratio in [3] turned out to be 2.2. The figures for the Kb in [5], in assay [7] and in assay [8] were 6800 nM, 15000 nM and over 30000 nM, respectively.
For `N#CN/C(=N\CCNC(=O)c1ccc(N)cc1)NCCCOc1cccc(CN2CCCCC2)c1.O=C(O)C(=O)O` [AMINOPOTENTIDINE OXALATE], the Ratio in [3] is reported as 0.79. Also, the Kb in assay [5] amounted to 280 nM; in assay [7], 220 nM.
On to `N#CN/C(=N\CCCCCCN)NCCCOc1cccc(CN2CCCCC2)c1`, for which, in assay [3], the Ratio worked out at 24. Moreover, the Kb is 75 nM in assay [5]; 2500 nM at Histamine H2 receptor [6]; 1800 nM in [7]; over 30000 nM in assay [8]; 33 nM in assay [10].
Turning to `O=C(CCCCCNC(=O)COc1ccc(/C=C/C2=[N+]3C(=Cc4ccc(-c5ccc[nH]5)n4[B-]3(F)F)C=C2)cc1)NCCCOc1cccc(CN2CCCCC2)c1`, the Ratio in assay [3] worked out at 4.27. The figures for the Kb in assay [5], in [7] and in [8] were 150 nM, 640 nM and over 30000 nM, respectively.
On to `N#CN/C(=N\CCN)NCCCOc1cccc(CN2CCCCC2)c1`, for which the Ratio in [3] worked out at 4.04. The Kb in assay [5] is 2300 nM; in assay [7] it was 9300 nM; in [8], over 30000 nM.
